By IC50 is commonly meant the concentration that inhibits the measured activity by half. The solubility is the concentration that dissolves in the medium under given conditions. A high value points to a readily soluble substance.

Structures are written as SMILES. Values after ≈ are worked out from the molar mass of the structure shown.

The source of these data is ChEMBL document CHEMBL4118216, “Adamantyl thioureas as soluble epoxide hydrolase inhibitors” (Bioorg Med Chem Lett, 2018).

In series [1] the target is T1, Bifunctional epoxide hydrolase 2 (Homo sapiens, UniProt P34913).
T1 sequence (P34913 whole entry): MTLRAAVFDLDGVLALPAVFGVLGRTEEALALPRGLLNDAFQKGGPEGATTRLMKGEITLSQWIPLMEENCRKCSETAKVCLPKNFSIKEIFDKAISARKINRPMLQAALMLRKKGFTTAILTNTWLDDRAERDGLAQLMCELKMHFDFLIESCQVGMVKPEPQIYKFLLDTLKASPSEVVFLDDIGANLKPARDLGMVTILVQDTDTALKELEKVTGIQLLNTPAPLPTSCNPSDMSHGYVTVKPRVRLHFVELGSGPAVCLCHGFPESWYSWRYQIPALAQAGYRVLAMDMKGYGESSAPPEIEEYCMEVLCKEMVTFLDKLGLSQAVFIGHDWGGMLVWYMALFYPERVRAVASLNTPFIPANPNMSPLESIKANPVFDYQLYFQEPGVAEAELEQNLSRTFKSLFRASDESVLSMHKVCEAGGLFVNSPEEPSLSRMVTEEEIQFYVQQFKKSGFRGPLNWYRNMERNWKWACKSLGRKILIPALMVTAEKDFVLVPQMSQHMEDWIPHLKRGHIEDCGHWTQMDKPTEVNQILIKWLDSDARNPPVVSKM
In words: Inhibition of recombinant human sEH expressed in baculovirus expression system using CMNPC as substrate preincubated for 5 mins followed by substrate addition measured for 10 mins by fluorescent based assay. The gist of the method: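 Kinetic fluorescent assay giving IC50 values; each value is the mean of three separate experiments.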

Series [2] is described as follows: Aqueous solubility of the compound in 0.1 M sodium phosphate buffer at pH 7.4. Format: physicochemical. The gist of the method: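 Solubility determined in 0.1 M sodium phosphate buffer, pH 7.4, with 1% DMSO present.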

For the compound `Fc1cccc(NC(=S)NCC23CC4CC(CC(C4)C2)C3)c1`, in series [1], the IC50 is 281 nM. The compound further displayed a solubility in series [2] of 30 to 40 µM (≈ 9.55 to 12.7 µg/mL).

For the compound `S=C(NC1C2CC3CC(C2)CC1C3)NC1C2CC3CC(C2)CC1C3` (stereo unspecified), the IC50 in series [1] came to 131 nM. For the same compound, the solubility in series [2] lay within 50 to 60 µM (≈ 17.2 to 20.7 µg/mL).

In turn, `CC(NC(=S)NCCCCCCCCNC(=S)NC(C)C12CC3CC(CC(C3)C1)C2)C12CC3CC(CC(C3)C1)C2` (stereo unspecified) gave a solubility in series [2] of 120 to 130 µM (≈ 70.4 to 76.3 µg/mL).

Take `S=C(NCCCCNC(=S)NCC12CC3CC(CC(C3)C1)C2)NCC12CC3CC(CC(C3)C1)C2`: the solubility in series [2] is 140 to 160 µM (≈ 70.4 to 80.5 µg/mL).

As for `CC(NC(=S)Nc1ccc(C23CC4CC(CC(C4)C2)C3)cc1)C12CC3CC(CC(C3)C1)C2` (stereo unspecified), in series [1], the IC50 was 57400 nM. In series [2], this compound had a solubility of 10 to 15 µM (≈ 4.49 to 6.73 µg/mL).

For `CC(NC(=S)NCCCCNC(=S)NC(C)C12CC3CC(CC(C3)C1)C2)C12CC3CC(CC(C3)C1)C2` (stereo unspecified), the solubility in series [2] was 120 to 130 µM (≈ 63.7 to 69 µg/mL).

With `S=C(NCCc1ccccc1)NCC12CC3CC(CC(C3)C1)C2`, the IC50 in series [1] turned out to be 133 nM. In series [2], this compound displayed a solubility of 25 to 30 µM (≈ 8.21 to 9.86 µg/mL).

In the case of `Fc1cccc(NC(=S)NCCC23CC4CC(CC(C4)C2)C3)c1`, in series [1], the IC50 was 160 nM. In series [2], this compound yielded a solubility of 80 to 90 µM (≈ 26.6 to 29.9 µg/mL).

On to `Fc1ccc(NC(=S)NCCC23CC4CC(CC(C4)C2)C3)cc1`, for which the half-maximal inhibitory concentration (IC50) in series [1] came to 148 nM. The solubility in series [2] was in the range of 125 to 150 µM (≈ 41.6 to 49.9 µg/mL).

Consider `S=C(NCC12CC3CC(CC(C3)C1)C2)NC1C2CC3CC(C2)CC1C3` (stereo unspecified), for which, in series [1], the IC50 stood at 902 nM. The same compound returned a solubility in series [2] of 30 to 40 µM (≈ 10.8 to 14.3 µg/mL).

`CC12CC3CC(C)(C1)CC(NC(=S)NCc1ccccc1)(C3)C2`: the IC50 in series [1] came out at 58 nM. The solubility in series [2] was 10 to 15 µM (≈ 3.29 to 4.93 µg/mL).

For the compound `CC12CC3CC(C)(C1)CC(NC(=S)NC1C4CC5CC(C4)CC1C5)(C3)C2` (stereo unspecified), in series [1], the IC50 is 152 nM. The solubility in series [2] lay in the range of 80 to 90 µM (≈ 29.8 to 33.5 µg/mL).

In series [2], `CC(NC(=O)NCCCCNC(=O)NC(C)C12CC3CC(CC(C3)C1)C2)C12CC3CC(CC(C3)C1)C2` (stereo unspecified) showed a solubility of 10 to 25 µM (≈ 4.99 to 12.5 µg/mL).

For `CC(N=C(S)NCc1ccccc1)C12CC3CC(CC(C3)C1)C2` (stereo unspecified), the IC50 in series [1] was found to be 234 nM. In addition, in series [2], the solubility lay within 40 to 50 µM (≈ 13.1 to 16.4 µg/mL).

On to `CC12CC3CC(C)(C1)CC(NC(=S)NCCc1ccccc1)(C3)C2`, for which the IC50 in series [1] is 216 nM. This compound also returned a solubility in series [2] of 8 to 12 µM (≈ 2.74 to 4.11 µg/mL).

In series [2], `CC(NC(=O)NCCCCCCCCNC(=O)NC(C)C12CC3CC(CC(C3)C1)C2)C12CC3CC(CC(C3)C1)C2` (stereo unspecified) gave a solubility of 10 to 25 µM (≈ 5.55 to 13.9 µg/mL).

Take `S=C(NC1C2CC3CC(C2)CC1C3)NC12CC3CC(CC(C3)C1)C2` (stereo unspecified): the IC50 in series [1] turned out to be 14.8 nM. Also, the solubility in series [2] lay within 60 to 70 µM (≈ 20.7 to 24.1 µg/mL).

Regarding `S=C(NCC12CC3CC(CC(C3)C1)C2)Nc1ccc(C23CC4CC(CC(C4)C2)C3)cc1`, the IC50 in series [1] is 5900 nM. In series [2], this compound yielded a solubility of 65 to 75 µM (≈ 28.3 to 32.6 µg/mL).

As for `CC(NC(=S)NC12CC3CC(CC(C3)C1)C2)C12CC3CC(CC(C3)C1)C2` (stereo unspecified), in series [1], the IC50 amounted to 60.3 nM.

For the compound `S=C(NCCCCCCCCNC(=S)NC1C2CC3CC(C2)CC1C3)NC1C2CC3CC(C2)CC1C3` (stereo unspecified), the solubility in series [2] was 25 to 35 µM (≈ 13.3 to 18.6 µg/mL).

Turning to `CC(NC(=S)NCCc1ccccc1)C12CC3CC(CC(C3)C1)C2` (stereo unspecified), the IC50 in series [1] was 345 nM. In series [2], this compound had a solubility of 20 to 30 µM (≈ 6.85 to 10.3 µg/mL).

Consider `S=C(NCCc1ccccc1)NCCC12CC3CC(CC(C3)C1)C2`, for which the half-maximal inhibitory concentration (IC50) in series [1] is 52 nM. Also, the solubility in series [2] is 60 to 80 µM (≈ 20.6 to 27.4 µg/mL).

For the compound `S=C(NCC12CC3CC(CC(C3)C1)C2)NC12CC3CC(CC(C3)C1)C2`, in series [1], the IC50 came to 20.8 nM. Moreover, the solubility in series [2] lay in the range of 70 to 80 µM (≈ 25.1 to 28.7 µg/mL).

For `CCC(CC12CC3CC(CC(C3)C1)C2)NC(=S)Nc1ccccc1` (stereo unspecified), the IC50 in series [1] is 50200 nM.

Regarding `CC12CC3CC(C)(C1)CC(NC(=S)Nc1ccc(Cl)cc1)(C3)C2`, the IC50 in series [1] is 1050 nM.
